Screening results (PubChem BioAssay)
Sampled rows, rich in hits. Any-hit rate of the full collection: about 3%.
5HT1E ag = agonists of human 5-HT1E serotonin receptor. P28566. CHO 5-HT1E Ga15 NFAT-bla reporter, FRET; 0% DMSO wells, 100% control agonist wells. activation, % at 6 µM. actives 0.69% (n = 65,000);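 active = activation above a set limit, the screen-wide mean activation plus 3 SD, cut at about 8.5% in these data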;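 also: 100% = positive control agonist at 1 µM giving full maximal response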
Target sequence (P28566 whole entry, looked up): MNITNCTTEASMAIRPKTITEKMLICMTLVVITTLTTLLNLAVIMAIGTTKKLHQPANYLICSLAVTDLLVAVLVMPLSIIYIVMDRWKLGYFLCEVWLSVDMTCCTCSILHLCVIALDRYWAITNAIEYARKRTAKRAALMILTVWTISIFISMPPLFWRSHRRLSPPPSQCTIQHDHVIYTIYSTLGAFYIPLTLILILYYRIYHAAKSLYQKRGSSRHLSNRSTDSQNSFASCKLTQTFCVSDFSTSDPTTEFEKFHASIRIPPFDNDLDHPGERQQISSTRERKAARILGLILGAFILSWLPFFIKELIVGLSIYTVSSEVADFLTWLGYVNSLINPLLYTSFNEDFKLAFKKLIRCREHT
5HT1a antag = antagonists of human 5-HT1a serotonin receptor | CHO 5-HT1a Ga15 NFAT-bla reporter, antagonist mode | inhibition, % at 10 µM | AID 612 | actives 0.68% (n = 62,000);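 active = inhibition above the mean of all tested compounds plus 3 SD, cut at about 43% in these data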;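 also: receptor stimulated by 5-CT agonist at 100 nM near EC80; beta-lactamase reporter measured by ratiometric fluorescence of a cleavable substrate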
HTR1A agonist = 5-HT1a (human) receptor agonism. P08908. CHO 5-HT1a Ga15 NFAT-bla reporter, FRET ratio; 0% basal, 100% maximal reference agonist. activation, % at 10 µM. actives 0.56% (n = 65,000). AID 567;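 active = activation above the screen-wide mean activation plus 3 SD, cut at about 19% in these data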;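 also: 0% = DMSO wells and 100% = 5-CT at EC100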
S1P1 ag-PAM = S1P1 (human) agonism or agonism potentiation; P21453; S1P1 CRE-bla cells, forskolin, beta-lactamase FRET, potentiator mode; S1P1 agonist co-added at EC20, 2 nM; 100% = saturating reference agonist, 0% = basal; activation, % at 9.5 µM; actives 0.57% (n = 56,000); AID 449;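 active = activation above a cutoff set at the mean activation of all tested compounds plus 3 SD, cut at about 54% in these data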;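 also: forskolin at 4 µM as EC80 and the EC20 agonist is SEW2871; 100% = SEW2871 at its EC100 plus forskolin at EC80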
S1P3 agonist = S1P3 (human) receptor agonism; S1P3 NFAT-BLA reporter cells, FRET ratio; relative to 1 µM S1P, basal subtracted; activation, % at 4.5 µM; Q99500; actives 0.1% (n = 60,000); AID 373;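 active = activation above the screen-wide mean plus 3 SD, cut at about 4.5% in these data, passing the limit was not always enough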
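material = human S1P3 NFAT-BLA reporter CHO cells | schedule = 4 h compound at 37 °C, 2 h substrate at RT | measured by = fluorescent BLA substrate, ex 405 nm, em 460/535 nm ratio | controls = 1 µM S1P reference | replication = primary once, confirmation triplicate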
HTR1E antagonist = antagonists of human 5-HT1E serotonin receptor; inhibition, % at 6 µM; AID 571; CHO 5-HT1E Ga15 NFAT-bla reporter, FRET, antagonist; P28566; actives 0.99% (n = 65,000);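 active = inhibition above a set limit, the mean inhibition across every tested compound plus 3 SD, cut at about 29% in these data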;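 also: signal is the 460 over 535 nm emission ratio of beta-lactamase substrate; 0% = agonist plus DMSO wells and 100% = wells without agonist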
* = called active by the depositor; · = no result shown.

SMILES	5HT1E ag	5HT1a antag	HTR1A agonist	S1P1 ag-PAM	S1P3 agonist	HTR1E antagonist
COc1ccc(C(=O)CN2CCOCC2)cc1F	1	·	3	10	-4	1
COCCOC(=O)c1c(N)n(Cc2ccco2)c2nc3ccccc3nc12	0	·	2	-25	-3	11
CC12CCCCC1=NC(c1ccc(Br)cc1)N2O (stereo unspecified)	-1	4	-2	1	-1	6
CCCCNC(=O)c1c(N)n(CCCOC)c2nc3ccccc3nc12	4	18	17	·	·	20
Cc1ccc2c(c1)[C@@H]1CN(C)CC[C@@H]1N2C(=O)Nc1cccc(C(F)(F)F)c1	0	·	0	8	-5	1
CCOC(=O)[C@]1(C#N)[C@@H]2C=CC(C(C)=O)=CN2[C@@H](C(N)=O)[C@@H]1c1ccsc1	0	·	1	-6	-2	-7
CCC(C)N1C(=O)NC(=O)C2(Cc3c(ccc4ccccc34)N(C)C2)C1=O (stereo unspecified)	1	-6	-2	-26	-1	2
c1cc2n(c1)-c1c(ccc3c1OCO3)CNC2c1ccc2c(c1)OCO2 (stereo unspecified)	0	36	0	25	0	11
CCn1c(O)c(C=NCc2cccs2)c(=O)[nH]c1=O	-1	-10	-2	·	-1	-3
CCOC(=O)c1cc2c(cn1)[nH]c1ccccc12	-1	·	2	11	-4	32*
CCN1CC=C(c2c[nH]c3ccccc23)CC1	100*	-1	-1	15	-1	-5
Nc1c(C(=O)NCc2ccco2)c2nc3ccccc3nc2n1CCN1CCCCC1	0	·	6	-123	11*	-23
CCCCC12CNCC(C)(CNC1)C2=O	0	-12	86*	-12	0	-7
CNCC(O)c1cccc(OC(=O)c2ccccc2C)c1 (stereo unspecified)	9.4*	0	3	-3	-1	-3
CN(C)P(=O)(C(Cl)=C(N1CCCCC1)N1CCCCC1)N(C)C	0	43*	-6	1	-1	0
CCC(=NCc1ccc(F)cc1)c1c(O)n(C)c(=O)n(C)c1=O	0	13	1	28	-2	7
CC(C)[C@@]1(NC(=O)[C@@H]2C=C3c4cccc5[nH]cc(c45)C[C@H]3N(C)C2)O[C@@]2(O)[C@@H]3CCCN3C(=O)[C@H](Cc3ccccc3)N2C1=O	9.1*	·	113*	7	-2	7
Clc1ccc2c(N3CCNCC3)ccnc2c1	12*	11	-2	6	0	9
Cc1nc2cc(C(F)(F)F)ccc2n1C1CCN(Cc2nnnn2Cc2cccs2)CC1	-1	-14	-1	·	·	9
COc1ccccc1N1CCN(Cc2c(F)cccc2F)CC1	2	0	-1	-7	-1	11
CC(C)OCCCNC(=O)c1c(N)n(Cc2cccs2)c2nc3ccccc3nc12	11*	-24	41*	-244	12*	-11
CSc1ccc(CNC2CN3CCC2CC3)cc1 (stereo unspecified)	-1	16	4	-16	0	13
COc1ccc(C2NCc3ccc4c(c3-n3cccc32)OCO4)cc1O (stereo unspecified)	0	65*	-1	9	-1	31*
CC(=O)c1cccc(OCC(O)CN2CC=C(c3ccccc3)CC2)c1 (stereo unspecified)	-1	65*	5	-4	-1	11
COc1ccccc1N1CCN(Cc2ccc(Br)s2)CC1	5	44*	-2	-23	-1	-4
SMILES	5HT1E ag	5HT1a antag	HTR1A agonist	S1P1 ag-PAM	S1P3 agonist	HTR1E antagonist
CCCNC(=O)c1c(N)n(Cc2ccc3c(c2)OCO3)c2nc3ccccc3nc12	6	-8	36*	-46	18	-2
CCn1c(O)c(C=NCCc2c[nH]c3ccccc23)c(=O)[nH]c1=O	17*	12	0	-7	-1	5
Cc1cc(C)c(C(=O)CN2CCOCC2)c(C)c1	0	3	-3	-5	0	0
Oc1ccc(C2NCc3ccccc3-n3cccc32)cc1Cl (stereo unspecified)	1	-7	2	94*	0	6
CC(C)[C@@]1(NC(=O)[C@@H]2C[C@@H]3c4cccc5[nH]cc(c45)C[C@H]3N(C)C2)O[C@@]2(O)[C@@H]3CCCN3C(=O)[C@H](Cc3ccccc3)N2C1=O	2	·	96*	-46	0	-12
COc1ccccc1N1CCN(Cc2ccccc2F)CC1	18*	6	1	-20	-1	-5
